# Test results taken from ChEMBL document CHEMBL1146024, “Synthesis and structure-activity relationships of truncated bisubstrate inhibitors of aminoglycoside 6'-N-acetyltransferases” (J Med Chem, 2006).
# Active and inactive are the calls of the source. The rule behind the calls is not given here.
# Tested on: Enterococcus faecium
# Test: Inhibition of Enterococcus faecium C238 growth in presence of kanamycin A
# Format: functional, organism-based
# In short: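 Two-dimensional checkerboard MIC assay per NCCLS, in duplicate, in brain heart infusion medium. Test compound in 2-fold dilutions from 8 to 512 µg/mL against kanamycin A at 100-600 µg/mL. Grown at 37 °C for 16 h; growth read at OD625, averaged, normalized to sterility controls and expressed as percent of positive growth controls.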
row,SMILES,Activity
1,CC(C)(COC(=O)CC(=O)O)[C@@H](O)C(=O)NCCC(=O)NCCSCC(=O)NC[C@H]1O[C@H](O[C@H]2[C@H](O)[C@@H](O)[C@H](N)C[C@@H]2N)[C@H](N)[C@@H](O)[C@@H]1O,inactive
2,CC(=O)CC(=O)OCC(C)(C)[C@@H](O)C(=O)NCCC(=O)NCCSCC(=O)NC[C@H]1O[C@H](O[C@H]2[C@H](O)[C@@H](O)[C@H](N)C[C@@H]2N)[C@H](N)[C@@H](O)[C@@H]1O,Active
